Measured values as given in ChEMBL document CHEMBL3297652, “Acantholactam and pre-neo-kauluamine, manzamine-related alkaloids from the Indonesian marine sponge Acanthostrongylophora ingens” (J Nat Prod, 2014).

Experiments:
HeLa = experiment: Cytotoxicity against human HeLa cells after 3 days by MTT assay; format: functional, cell-based; conditions: 72 h
Method in brief: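 HeLa cells were used, following a previously reported procedure. The result was expressed as an IC50 in μM.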

[1] = system: Macrophage (Homo sapiens); experiment: Inhibition of cholesterol ester accumulation in human monocyte-derived macrophages at 20 uM
[2] = Inhibition of chymotrypsin-like activity of rat liver proteasome using fluorogenic substrates for 6 hrs
Method in brief: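 The chymotrypsin-like activity of the proteasome was measured by a previously reported procedure. Inhibition was expressed as an IC50 in μM.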

Row | SMILES | IC50 (HeLa) [µM] | inhibition at 20 µM [1] [%] | IC50 [2] [µM]
1 | O=C(O)/C=C\CCCN1C(=O)C[C@]23CN4CCCC/C=C\CC[C@](O)(C=C(c5nccc6c5[nH]c5ccccc56)[C@@H]2CC4)[C@H]13 | > 50 | 0 | 33
2 | O[C@@H]1CC[C@@]23C[C@]45CN6CCCC/C=C\CC[C@](O)(C=C(c7nccc8c7[nH]c7ccccc78)[C@@H]4CC6)[C@@H]5N2CC[C@@H]1O[C@@]12CC[C@@H](O3)[C@@H](O)CCN1[C@@H]1[C@]3(CN4CCCC/C=C\CC[C@]1(O)C=C(c1nccc5c1[nH]c1ccccc15)[C@@H]3CC4)C2 | 5.4 | 92 | 0.13
3 | O[C@]12C=C(c3nccc4c3[nH]c3ccccc34)[C@@H]3CCN(CCCC/C=C\CC1)C[C@@]31C[C@@H]3/C=C\CCCCN3[C@H]12 [MANZAMINE A] | 13 | 80 | 2
4 | O[C@@H]1CC[C@@]23C[C@]45CN6CCCC/C=C\CC[C@](O)(C=C(c7nccc8c7[nH]c7ccccc78)[C@@H]4CC6)[C@@H]5N2CC[C@@H]1O3 | 16 | 91 | 0.34
